Results pooled from the literature.
Lines come from different studies, so protocols differ.
TOP2A: DNA topoisomerase 2-alpha (TOP2A, Homo sapiens, UniProt P11388)
DHFR: Dihydrofolate reductase (DHFR, Homo sapiens, UniProt P00374)
HTR2C: 5-hydroxytryptamine receptor 2C (HTR2C, Homo sapiens, UniProt P28335)
FAAH: Fatty-acid amide hydrolase 1 (FAAH, Homo sapiens, UniProt O00519)
HTR2B: 5-hydroxytryptamine receptor 2B (HTR2B, Homo sapiens, UniProt P41595)

`O=c1nc(SCc2cc(F)cc(C(F)(F)F)c2)nc(SCc2nc3ccccc3[nH]2)[nH]1` has an IC50 of 31.7 µM (TOP2A; enzyme activity; inhibitor).
With `S=C(NN=Cc1ccc(N2CCCCC2)cc1)Nc1ccccc1` the IC50 was 15.6 µM (DHFR; enzyme activity; inhibitor).
`CC(C)NCC(COc1cccc2ccccc12)OC(=O)C=Cc1ccc(O)c(O)c1` (stereo not drawn) gave an IC50 of 0.048 µM (DHFR; enzyme activity; inhibitor; absorbance).
With `O=C(c1cc(C2CCNC2)[nH]n1)N1CCC(c2cccc(Cl)c2)C1` (stereo not drawn) the IC50 was 8.5 µM (HTR2C; calcium signal; antagonist).
For `O=C(Nc1ccc(-c2cnc3ccccc3c2)cc1)C1CCN(S(=O)(=O)c2ccccc2Cl)CC1`, the IC50 was 0.016 µM (FAAH; enzyme activity; inhibitor; fluorescence).
The IC50 of `O=C(C=Cc1ccc(O)c(O)c1)Oc1cccc2cccnc12` is reported as 13 µM (DHFR; enzyme activity; inhibitor; absorbance).
The IC50 of `S=C(NN=Cc1ccc(N2CCCCC2)cc1)Nc1c(Cl)cccc1Cl` is reported as 36.3 µM (DHFR; enzyme activity; inhibitor).
`O=C(Nc1ccc(-c2ccnc3ccccc23)cc1)C1CCN(S(=O)(=O)c2ccccc2Cl)CC1` gave an IC50 of 0.0887 µM (FAAH; enzyme activity; inhibitor; fluorescence).
For `O=C(C=Cc1ccc(O)c(O)c1)Oc1ccccc1`, the IC50 was 15.4 µM (DHFR; enzyme activity; inhibitor; absorbance).
`Cc1cccc(C)c1NC(=S)NN=Cc1ccc(N2CCCCC2)cc1` has an IC50 of 18.3 µM (DHFR; enzyme activity; inhibitor).
With `NCC1Cc2cc(F)ccc2N(C(=O)Cc2cc(F)ccc2Br)C1` (stereo not drawn) the IC50 was 43.4 µM (HTR2C; calcium signal; antagonist).
For `O=C(O)/C=C/c1ccc(O)c(O)c1`, the IC50 was 105 µM (DHFR; enzyme activity; inhibitor; absorbance).
For `CC(C)c1ccc(CSc2nc(SCc3ccc4sccc4c3)[nH]c(=O)n2)cc1`, the IC50 was 14.2 µM (TOP2A; enzyme activity; inhibitor).
For `O=C(Nc1ccc(-c2cccc3cccnc23)cc1)C1CCN(S(=O)(=O)c2ccccc2Cl)CC1`, the IC50 was 0.135 µM (FAAH; enzyme activity; inhibitor; fluorescence).
For `CC(=O)Nc1ccc(Nc2nc(-c3sc(N)nc3C)cs2)cc1`, the IC50 was > 10 µM (Lysyl oxidase homolog 1 (LOXL1, Homo sapiens, UniProt Q08397); enzyme activity; inhibitor; fluorescence; with preincubation).
The IC50 of `COc1ccccc1CC1CCN(CC(=O)c2cc(C)[nH]c2C)C1` (stereo not drawn) is reported as 23 µM (HTR2C; calcium signal; antagonist).
With `O=c1nc(SCc2cc(F)cc(C(F)(F)F)c2)nc(SCc2ccc3sccc3c2)[nH]1` the IC50 was 13.3 µM (TOP2A; enzyme activity; inhibitor).
For `S=C(NCCc1ccccc1)NN=Cc1ccc(N2CCCCC2)cc1`, the IC50 was 22.9 µM (DHFR; enzyme activity; inhibitor).
`O=C(Nc1ccc(-c2ccc3ncccc3c2)cc1)C1CCN(S(=O)(=O)c2ccccc2Cl)CC1` gave an IC50 of 0.0508 µM (FAAH; enzyme activity; inhibitor; fluorescence).
`Cc1cccc(OCCCC(=O)N2CCNCc3ccccc32)c1` has an IC50 of 16.9 µM (HTR2B; calcium signal; antagonist).
For `Cc1ccc(CNC(=S)NN=Cc2ccc(N3CCCCC3)cc2)cc1`, the IC50 was 33.9 µM (DHFR; enzyme activity; inhibitor).
The IC50 of `Cc1[nH]c2ccccc2c1C(=O)C(C)N1CCC(c2nccn2C)C1` (stereo not drawn) is reported as 2.61 µM (HTR2C; calcium signal; antagonist).
`Cc1nc(CSc2nc(SCc3ccc(C(F)(F)F)cc3)nc(=O)[nH]2)cs1` has an IC50 of 64.7 µM (TOP2A; enzyme activity; inhibitor).
For `CC1CCC(C(C)C)C(OC(=O)C=Cc2ccc(O)c(O)c2)C1` (stereo not drawn), the IC50 was 0.182 µM (DHFR; enzyme activity; inhibitor; absorbance).
The IC50 of `S=C(NN=Cc1ccc(N2CCCCC2)cc1)Nc1cccc(Cl)c1Cl` is reported as 47.3 µM (DHFR; enzyme activity; inhibitor).
The IC50 of `c1ccc(O[C@H]2CCN(Cc3ccc(-c4ccn[nH]4)o3)C2)cc1` is reported as 15.6 µM (HTR2B; calcium signal; antagonist).
`S=C(NN=Cc1ccc(N2CCCCC2)cc1)Nc1ccc(Cl)cc1` has an IC50 of 18.4 µM (DHFR; enzyme activity; inhibitor).
For `O=C1C(N2CCC(c3cn[nH]n3)C2)CCN1c1cccc(Cl)c1` (stereo not drawn), the IC50 was 7.25 µM (HTR2B; calcium signal; antagonist).
`S=C(NCc1ccc(Cl)cc1)NN=Cc1ccc(N2CCCCC2)cc1` has an IC50 of 20.6 µM (DHFR; enzyme activity; inhibitor).
The IC50 of `Cc1[nH]c2ccccc2c1SCCNC(=O)C1NCCC1C1CC1` (stereo not drawn) is reported as 38.2 µM (HTR2C; calcium signal; antagonist).
